From ChEMBL document CHEMBL3779824, “Design and synthesis of novel chalcones as potent selective monoamine oxidase-B inhibitors” (Eur J Med Chem, 2016) come the findings set out here.

The target of series [1] is T1, Amine oxidase [flavin-containing] A (Homo sapiens, UniProt P21397).
T1 sequence (P21397 whole entry): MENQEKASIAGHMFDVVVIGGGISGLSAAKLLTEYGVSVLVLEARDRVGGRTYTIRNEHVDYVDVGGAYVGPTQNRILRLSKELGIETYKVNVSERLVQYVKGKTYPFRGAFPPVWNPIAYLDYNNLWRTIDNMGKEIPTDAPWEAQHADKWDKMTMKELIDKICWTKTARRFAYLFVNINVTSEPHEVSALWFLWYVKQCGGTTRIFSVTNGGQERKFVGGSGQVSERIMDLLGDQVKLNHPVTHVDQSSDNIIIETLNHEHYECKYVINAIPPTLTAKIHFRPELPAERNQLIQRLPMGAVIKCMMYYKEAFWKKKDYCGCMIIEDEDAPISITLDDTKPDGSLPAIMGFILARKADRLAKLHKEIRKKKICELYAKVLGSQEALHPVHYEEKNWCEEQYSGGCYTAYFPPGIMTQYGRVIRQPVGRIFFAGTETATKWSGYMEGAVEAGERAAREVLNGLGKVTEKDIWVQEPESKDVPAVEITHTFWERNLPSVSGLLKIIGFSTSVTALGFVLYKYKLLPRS
Nature of the series: Inhibition of recombinant human MAOA expressed in baculovirus infected BTI insect cell microsomes at 10 uM using MMTP as substrate preincubated for 5 mins followed by substrate addition by spectrophotometric analysis. In a few lines:
(§1)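 Insect-cell microsomes carrying recombinant human enzyme (25 µg per assay) in 0.1 M potassium phosphate. Incubated with inhibitor at 10 µM final (DMSO 3.3% v/v final) for 5 min at 37 °C. Started with MMTP at 0.15 mM. Absorbance increase followed at 420 nm at 37 °C, with v0 from ε 25000 M-1 cm-1. Activity given as a ratio to a DMSO-only control (100%).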

Series [2] deals with T2, Amine oxidase [flavin-containing] B (Homo sapiens, UniProt P27338).
T2 sequence (P27338 whole entry): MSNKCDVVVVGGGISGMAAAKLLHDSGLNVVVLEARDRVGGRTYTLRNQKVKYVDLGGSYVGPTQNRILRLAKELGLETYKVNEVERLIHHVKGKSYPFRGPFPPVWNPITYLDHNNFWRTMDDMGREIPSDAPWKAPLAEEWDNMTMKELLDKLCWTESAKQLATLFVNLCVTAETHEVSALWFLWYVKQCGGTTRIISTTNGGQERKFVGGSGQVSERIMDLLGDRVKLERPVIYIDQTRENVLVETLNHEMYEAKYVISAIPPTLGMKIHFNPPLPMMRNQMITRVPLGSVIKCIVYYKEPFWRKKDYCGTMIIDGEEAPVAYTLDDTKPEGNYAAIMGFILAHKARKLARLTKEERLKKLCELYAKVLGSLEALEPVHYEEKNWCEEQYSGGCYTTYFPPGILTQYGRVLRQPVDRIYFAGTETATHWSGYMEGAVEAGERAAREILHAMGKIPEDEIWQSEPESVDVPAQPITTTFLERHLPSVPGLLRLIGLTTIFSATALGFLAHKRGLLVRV
As to the kind of experiment: Inhibition of recombinant human MAOB expressed in baculovirus infected BTI insect cell microsomes at 10 uM using MMTP as substrate preincubated for 5 mins followed by substrate addition by spectrophotometric analysis. In a few lines:
as §1

The target of series [3] is T2, Amine oxidase [flavin-containing] B. Nature of the series: Inhibition of recombinant human MAOB expressed in baculovirus infected BTI insect cell microsomes using MMTP as substrate preincubated for 5 mins followed by substrate addition by spectrophotometric analysis. The gist of the method:
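MAO-B in insect-cell microsomes, 25 µg in 0.1 M potassium phosphate with 3.3% v/v DMSO final. Preincubated with inhibitor for 5 min at 37 °C, then MMTP added at 0.15 mM. Absorbance read at 420 nm at 37 °C. Remaining activity relative to the DMSO control was fitted against log10[I] to a dose-response curve for IC50. Mean ± SEM of two experiments.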

For series [4] the target is unchanged. As to the kind of experiment: Competitive inhibition of human MAOB overexpressed in Pichia pastoris using MMTP as substrate preincubated for 5 mins followed by substrate addition by UV/vis spectrophotometric analysis. In a few lines:
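Purified recombinant human MAO-B in reaction buffer containing 0.25% v/v reduced Triton X-100. MMTP assay read at 420 nm in quartz cuvettes under aerobic conditions at 25 °C. MMTP was varied from 0.07 to 2.00 mM and inhibitor from 3 to 40 µM. Apparent kcat (v0/[E]) was plotted against substrate and fitted to competitive, uncompetitive and noncompetitive models to give Ki.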

For series [5] the target is unchanged. As to the kind of experiment: Time-dependent inhibition of recombinant human MAOB expressed in baculovirus infected BTI insect cell microsomes at IC50 using MMTP as substrate preincubated for 5 mins followed by substrate addition measured after 5 to 60 mins by spectrophotometric analysis. In a few lines:
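Microsomal human MAO-B was preincubated with inhibitor at 0.55 µM final for 5, 15, 30 or 60 min. Residual activity was then measured in the MMTP assay (420 nm, 37 °C). Rates expressed as apparent kcat (min-1); SEM from two replicates.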

`O=C(/C=C/c1cccc2c1OCO2)c1cccc(OC(F)(F)F)c1`: the inhibition at 10 µM came out at 0% in series [1] and 88% in series [2]. The IC50 in series [3] amounted to 1.51 µM. In series [4], this molecule came in with a Ki of 2.36 µM.

As to `O=C(/C=C/c1cccc2c1OCO2)c1cccc(C(F)(F)F)c1`, the inhibition at 10 µM in series [1] was found to be 16%; in series [2] it was 96%. Further, the IC50 in series [3] was found to be 0.55 µM. In addition, the affinity in series [4], expressed as Ki, was 0.78 µM. For the same molecule, the TDI entry in series [5] is “Not Active”.

For `COc1cccc(/C=C/C(=O)c2cccc(OC(F)(F)F)c2)c1OC`, the inhibition at 10 µM in series [1] was determined as 0%; in series [2] it was 41%.

For the molecule `COc1cccc(/C=C/C(=O)c2ccccc2C(F)(F)F)c1OC`, the inhibition at 10 µM stood at 0% in series [1] and 27% in series [2].

`CSc1ccc(C(=O)/C=C/c2cccc3c2OCO3)cc1`: the values for the inhibition at 10 µM in series [1] and in series [2] were 0% and 86%, respectively. Further, in series [3], the IC50 came out at 0.95 µM. Besides, in series [4], the Ki came to 0.55 µM.

`COc1cccc(/C=C/C(=O)c2cccc(C(F)(F)F)c2)c1OC`: the values for the inhibition at 10 µM in series [1] and in series [2] were 0% and 63%, respectively. In series [3], the IC50 was 4.49 µM.

With `COc1cccc(/C=C/C(=O)c2ccc(SC)cc2)c1OC`, the values for the inhibition at 10 µM in series [1] and in series [2] were 0% and 36%, respectively.

With `CS(=O)(=O)c1ccc(C(=O)/C=C/c2cccc3c2OCO3)cc1`, the figures for the inhibition at 10 µM in series [1] and in series [2] were 0% and 93%, respectively. Besides, the IC50 in series [3] came to 1 µM. Besides, the Ki in series [4] was 0.72 µM.

In the case of `O=C(/C=C/c1cccc2c1OCO2)c1ccccc1C(F)(F)F`, the inhibition at 10 µM in series [2] came to 7%.

Take `COc1cccc(/C=C/C(=O)c2ccc(S(C)(=O)=O)cc2)c1OC`: the inhibition at 10 µM in series [1] is 0%; in series [2], 90%. Besides, the IC50 in series [3] was found to be 1.97 µM. In addition, in series [4], affinity was put at a Ki of 1.15 µM.

A word on the inhibition: it is the relative decrease from the control value, in per cent. Broadly, the IC50 is the point on the concentration scale where inhibition reaches its midpoint. By Ki is commonly meant a dissociation constant, usually derived from enzyme kinetics or from competition with a known ligand. Low readings indicate tighter binding, high ones weaker binding.
